Assays:
[1] = test system: Radical scavenging activity; assay: Antioxidant activity assessed as DPPH radical scavenging activity after 30 mins; type: functional
Procedure, shortened: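 Samples in DMSO were plated in triplicate with 200 µM DPPH in EtOH, 37 °C, 30 min, dark, and absorbance read at 515 nm. Percent scavenging was taken against the DMSO control, with gallic acid as positive control. Screening was at 200 µg/mL final, and actives were retested at 2.5–20 µg/mL. IC50 came from linear regression extrapolation.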

[2] = Antioxidant activity assessed as authentic peroxynitrite free radical scavenging activity after 5 mins
[3] = Antioxidant activity assessed as 3-morpholinosydnonimine-derived peroxynitrite free radical scavenging activity after 5 mins
[4] = Antioxidant activity assessed as authentic peroxynitrite free radical scavenging activity […]; type: functional
Procedure, shortened: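 Authentic peroxynitrite (10 µM, in 0.3 N NaOH) oxidizing dihydrorhodamine 123, working solution 5 µM. Buffer was nitrogen-purged 50 mM Na2HPO4, 50 mM NaH2PO4, 90 mM NaCl and 5 mM KCl with 5 mM DTPA. Room temperature, fluorescence at ex 485/em 530 nm; background and final intensities read 5 min after treatment.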

[5] = Antioxidant activity assessed as 3-morpholinosydnonimine-derived peroxynitrite free radical scavenging activity […]; type: functional
Procedure, shortened: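 Peroxynitrite was generated from SIN-1 (10 µM) and measured as oxidation of dihydrorhodamine 123, working solution 5 µM. Buffer was nitrogen-purged 50 mM Na2HPO4, 50 mM NaH2PO4, 90 mM NaCl and 5 mM KCl with 5 mM DTPA. Run at room temperature, fluorescence read at ex 485/em 530 nm; background and final intensities taken 5 min after treatment.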

IC50 [1] [µM]	IC50 [2] [µM]	IC50 [3] [µM]	IC50 [4] [µM]	IC50 [5] [µM]	Compound
16.9	–	–	–	–	O=C/C=C/c1ccc2c(c1)O[C@@H](CO)[C@H](c1ccc(O)c(O)c1)O2 [AMERICANIN A]
> 30	> 30	> 30	–	–	OC[C@@H](O)[C@@H](O)[C@H](O)[C@H](O)CO [MANNITOL]
> 30	> 30	> 30	–	–	O=C1O[C@H]2C=C(CO)[C@H]3[C@H](O[C@@H]4O[C@H](CO)[C@@H](O)[C@H](O)[C@H]4O)OC=C1[C@H]32 [DEACETYLASPERULOSIDE]
> 30	> 30	> 30	–	–	OC[C@H]1OC(O)[C@H](O)[C@@H](O)[C@@H]1O (stereo not given in full) [DEXTROSE]
> 30	–	–	> 30	> 30	COC(=O)C1=CO[C@@H](O[C@@H]2O[C@H](CO)[C@@H](O)[C@H](O)[C@H]2O)[C@@H]2[C@@H](CO)C[C@H](O)[C@H]12
> 30	> 30	> 30	–	–	COC(=O)C1=CO[C@@H](O[C@@H]2O[C@H](CO)[C@@H](O)[C@H](O)[C@H]2O)C2C1[C@@H]1O[C@@H]1[C@]21O[C@@H]1O (stereo not given in full) [CITRIFOLININ B EPIMER B]
> 30	> 30	> 30	–	–	CC[C@H](CC[C@@H](C)[C@H]1CC[C@H]2[C@@H]3CC=C4C[C@@H](O[C@@H]5O[C@H](CO)[C@@H](O)[C@H](O)[C@H]5O)CC[C@]4(C)[C@H]3CC[C@]12C)C(C)C [SITOGLUSIDE]
> 30	> 30	> 30	–	–	C[C@@H]1O[C@@H](OC[C@H]2O[C@@H](Oc3c(-c4ccc(O)cc4)oc4cc(O)cc(O)c4c3=O)[C@H](O)[C@@H](O)[C@@H]2O)[C@H](O)[C@H](O)[C@H]1O [NICOTIFLOROSIDE]
> 30	> 30	> 30	–	–	Nc1ccn([C@@H]2O[C@H](CO)[C@@H](O)[C@H]2O)c(=O)n1 [CYTIDINE]
> 30	> 30	> 30	–	–	COC(=O)C1=CO[C@@H](O[C@@H]2O[C@H](CO)[C@@H](O)[C@H](O)[C@H]2O)[C@H]2[C@@H]1[C@@H]1O[C@@H]1[C@@]2(O)CO
> 30	> 30	> 30	–	–	CO[C@]1(CO)O[C@H](CO)[C@@H](O)[C@@H]1O
> 30	> 30	> 30	–	–	O=C1O[C@H]2C=C(CO)[C@@H](CO)[C@H]2[C@@H]1CO [BORRERIAGENIN]
> 30	> 30	> 30	–	–	COC(=O)C1=CO[C@@H](O[C@@H]2O[C@H](CO)[C@@H](O)[C@H](O)[C@H]2O)C2C1[C@@H]1O[C@@H]1[C@]21O[C@H]1O (single isomer, unassigned; epimer a) [CITRIFOLININ B EPIMER A]
> 30	> 30	> 30	–	–	COC(=O)C1=CO[C@@H](O[C@@H]2O[C@H](CO)[C@@H](O)[C@H](O)[C@H]2O)[C@H]2[C@@H]1C=C[C@@]21C=C(C(=O)c2ccc(O)c(OC)c2)C(=O)O1 [DEHYDROMETHOXYGAERTNEROSIDE]
> 30	> 30	> 30	–	–	CO[C@@]1(CO)O[C@H](CO)[C@@H](O)[C@@H]1O

Compound	IC50 [1] [µM]	IC50 [2] [µM]	IC50 [3] [µM]	IC50 [4] [µM]	IC50 [5] [µM]
CC(=O)OCC1=C[C@@H]2OC(=O)C3=CO[C@@H](O[C@@H]4O[C@H](CO)[C@@H](O)[C@H](O)[C@H]4O)[C@H]1[C@@H]32 [ASPERULOSIDE]	> 30	> 30	> 30	–	–
CC(=O)OCC1=C[C@H](O)[C@@H]2C(C(=O)O)=CO[C@@H](O[C@H]3O[C@@H](CO)[C@H](O)[C@@H](O)[C@@H]3O)[C@H]12 [ASPERULOSIDIC ACID]	> 30	> 30	> 30	–	–
O=C(O)c1cc(O)c(O)c(O)c1 [GALLIC ACID]	2.7	–	–	–	–
